Reference: ChEMBL document CHEMBL1125672, “2-acetylpyridine thiosemicarbazones. 13. Derivatives with antifilarial activity” (1991)

Legend:
Acanthocheilonema viteae = experiment: anti-filarial Activity was measured against Acanthocheilonema viteae in jirds at 12.5 mg/kg/day(5 days) dose; assay type: functional
Summary of the method: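 Jirds with established B. pahangi or A. viteae infections were given drug once daily for 5 days by subcutaneous injection, at the maximum tolerated dose and, where supply allowed, graded lower doses. Tolerance was first checked in noninfected jirds with a single 200 mg/kg oral or subcutaneous dose, watching 72 h for excessive weight loss or death. Macrofilarial suppression was the read-out.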

Onchocerca gutturosa [1] = experiment: Colorimetric quantification of male Onchocerca gutturosa viability, expressed as % inhibition of formazan formation at 1.94*10e-7M conc. by using tetrazolium Dye MTT assay; assay type: functional
Summary of the method: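 Single intact male O. gutturosa, cultured with LLCMK2 feeder cells in MEM + 10% heat-inactivated FCS (5% CO2), drug added from DMSO (≤0.016% DMSO in controls). MTT read after 168 h: worm in 0.5 mg/mL MTT, 30 min at 36.5 °C, formazan solubilized in DMSO 1 h at room temperature, absorbance 490 nm vs DMSO blank.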

Onchocerca gutturosa [2] = experiment: Mean motility score for treated Onchocerca gutturosa involving LLCMK2 feeder cells at a concentration of 5*10e-5 M at 24 h; assay type: functional
Summary of the method: (§1)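 Single male O. gutturosa worms (obtained following abattoir slaughter) per well in Eagle's MEM with 10% heat-inactivated fetal calf serum, penicillin, streptomycin, amphotericin B and bicarbonate, over LLCMK2 feeder cells, 5% CO2 in air. Drug dissolved in DMSO; controls received matched DMSO ≤0.016%. Motility scored 0 (immotile) to 10 (maximum control activity) every 30 min to 4.5 h, then days 1, 2, 3, 4, 7.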

Onchocerca gutturosa [3] = experiment: Mean motility score for treated Onchocerca gutturosa involving LLCMK2 feeder cells at a concentration of 5*10e-5 M at 3 h; assay type: functional; summary of the method: as §1
Onchocerca gutturosa [4] = experiment: Mean motility score for treated Onchocerca gutturosa involving LLCMK2 feeder cells at a concentration of 5*10e-5 M at 3.5 h; assay type: functional; summary of the method: as §1
Onchocerca gutturosa [5] = experiment: Mean motility score for treated Onchocerca gutturosa involving LLCMK2 feeder cells at a concentration of 5*10e-5 M at 4 h; assay type: functional; summary of the method: as §1
Onchocerca gutturosa [6] = experiment: Mean motility score for treated Onchocerca gutturosa involving LLCMK2 feeder cells at a concentration of 5*10e-5 M at 72 h; assay type: functional
Summary of the method: (§2)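 Single male O. gutturosa worms per well in Eagle's MEM with 10% heat-inactivated fetal calf serum, antibiotics and bicarbonate, over LLCMK2 feeder cells, 5% CO2 in air. Test chemical dissolved in DMSO and diluted into medium; control wells got matched DMSO not exceeding 0.016%. Motility scored 0 (immotile) to 10 (maximum control motility) every 30 min for 4.5 h, then at 1, 2, 3, 4 and 7 days.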

Onchocerca gutturosa [7] = experiment: Mean motility score for treated Onchocerca gutturosa involving LLCMK2 feeder cells at a concentration of 5*10e-5 M at 96 h; assay type: functional; summary of the method: as §2
Onchocerca gutturosa [8] = experiment: Mean motility score for treated Onchocerca gutturosa involving LLCMK2 feeder cells at a concentration of 1.21*10e-8M at 1 h; assay type: functional
Summary of the method: (§3)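 One male O. gutturosa per well over LLCMK2 feeder cells in MEM with 10% heat-inactivated FCS, antibiotics and bicarbonate, 5% CO2; compound introduced in DMSO (≤0.016%, equal DMSO in controls). Motility scored 0 (immotile) to 10 (maximal control activity) every 30 min to 4.5 h, then at 1, 2, 3, 4 and 7 days.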

Onchocerca gutturosa [9] = experiment: Mean motility score for treated Onchocerca gutturosa involving LLCMK2 feeder cells at a concentration of 3.05*10e-9 M at 1 h; assay type: functional; summary of the method: as §3
Onchocerca gutturosa [10] = experiment: Mean motility score for treated Onchocerca gutturosa involving LLCMK2 feeder cells at a concentration of 3.05*10e-9 M at 3.5 h; assay type: functional; summary of the method: as §1
Onchocerca gutturosa [11] = experiment: Mean motility score for treated Onchocerca gutturosa involving LLCMK2 feeder cells at a concentration of 3.05*10e-9 M at 96 h; assay type: functional; summary of the method: as §1
Onchocerca gutturosa [12] = experiment: Mean motility score for treated Onchocerca gutturosa involving LLCMK2 feeder cells at a concentration of 1.94*10e-7M at 0.5 h; assay type: functional; summary of the method: as §3
Onchocerca volvulus [13] = experiment: Mean motility score for treated Onchocerca volvulus excluding LLCMK2 feeder cells at a concentration of 5*10e-5 M at 96 h
Onchocerca volvulus [14] = experiment: Mean motility score for treated Onchocerca volvulus excluding LLCMK2 feeder cells at a concentration of 5*10e-5 M at 1.5 h
Onchocerca volvulus [15] = experiment: Mean motility score for treated Onchocerca volvulus excluding LLCMK2 feeder cells at a concentration of 3.1*10e-6 M at 96 h
Onchocerca volvulus [16] = experiment: Mean motility score for treated Onchocerca volvulus excluding LLCMK2 feeder cells at a concentration of 3.1*10e-6 M at 1.5 h
Onchocerca volvulus [17] = experiment: Mean motility score for treated Onchocerca volvulus excluding LLCMK2 feeder cells at a concentration of 3.1*10e-6 M at 0.5 h
Onchocerca gutturosa [18] = experiment: Mean motility score for treated Onchocerca gutturosa involving LLCMK2 feeder cells at a concentration of 3.05*10e-8 M at 2.5 h; assay type: functional; conditions: in the assay text read “3.05*10e-9 M” for “3.05*10e-8 M”; summary of the method: as §3
Onchocerca gutturosa [19] = experiment: Mean motility score for treated Onchocerca gutturosa involving LLCMK2 feeder cells at a concentration of 4.88*10e-8M at 2.5 h; assay type: functional; summary of the method: as §1
Onchocerca gutturosa [20] = experiment: Mean motility score for treated Onchocerca gutturosa involving LLCMK2 feeder cells at a concentration of 4.88*10e-8M at 4 h; assay type: functional; summary of the method: as §1
Onchocerca gutturosa [21] = experiment: Mean motility score for treated Onchocerca gutturosa involving LLCMK2 feeder cells at a concentration of 4.88*10e-8M at 72 h; assay type: functional; summary of the method: as §1
Onchocerca gutturosa [22] = experiment: Mean motility score for treated Onchocerca gutturosa involving LLCMK2 feeder cells at a concentration of 1.95*10e-8 M at 3 h; assay type: functional; conditions: in the assay text read “1.95*10e-7 M” for “1.95*10e-8 M”; summary of the method: as §3
Onchocerca gutturosa [23] = experiment: Mean motility score for treated Onchocerca gutturosa involving LLCMK2 feeder cells at a concentration of 3.1*10e-6 M at 4.5 h; assay type: functional; summary of the method: as §1
Onchocerca gutturosa [24] = experiment: Mean motility score for treated Onchocerca gutturosa involving LLCMK2 feeder cells at a concentration of 3.1*10e-6 M at 0.5 h; assay type: functional; summary of the method: as §1
Onchocerca gutturosa [25] = experiment: Mean motility score for treated Onchocerca gutturosa involving LLCMK2 feeder cells at a concentration of 1.95*10e-8 M at 168 h; assay type: functional; summary of the method: as §3
Onchocerca gutturosa [26] = experiment: Mean motility score for treated Onchocerca gutturosa involving LLCMK2 feeder cells at a concentration of 1.95*10e-8 M at 2.5 h; assay type: functional; summary of the method: as §3
Onchocerca gutturosa [27] = experiment: Mean motility score for treated Onchocerca gutturosa involving LLCMK2 feeder cells at a concentration of 3.1*10e-6 M at 1 h; assay type: functional; summary of the method: as §1
Onchocerca gutturosa [28] = experiment: Mean motility score for treated Onchocerca gutturosa involving LLCMK2 feeder cells at a concentration of 3.1*10e-6 M at 24 h; assay type: functional; summary of the method: as §1
Onchocerca gutturosa [29] = experiment: Mean motility score for treated Onchocerca gutturosa involving LLCMK2 feeder cells at a concentration of 3.1*10e-6 M at 4 h; assay type: functional; summary of the method: as §1
Onchocerca gutturosa [30] = experiment: Mean motility score for treated Onchocerca gutturosa involving LLCMK2 feeder cells at a concentration of 1.95*10e-8 M at 1.5 h; assay type: functional; summary of the method: as §3

Row | SMILES | Suppression (Acanthocheilonema viteae) | Motility (Onchocerca gutturosa [2]) | Motility (Onchocerca gutturosa [3]) | Motility (Onchocerca gutturosa [4]) | Motility (Onchocerca gutturosa [5]) | Motility (Onchocerca gutturosa [6]) | Motility (Onchocerca gutturosa [7]) | Motility (Onchocerca gutturosa [10]) | Motility (Onchocerca gutturosa [11]) | Motility (Onchocerca volvulus [13]) | Motility (Onchocerca volvulus [14]) | Motility (Onchocerca volvulus [15]) | Motility (Onchocerca volvulus [16]) | Motility (Onchocerca volvulus [17]) | other results
1 | C/C(=N\NC(S)=Nc1ccccc1N)c1ccccn1 | 28% | 9.5 | 9.3 | 9.5 | 9.5 | 1.6 | 1.5 | 7.3 | 6.8 | 0.6 | 4.4 | 0.4 | 4.4 | 8 | Inhibition (Onchocerca gutturosa [1]): 84.8%; Motility (Onchocerca gutturosa [8]): 8.5; Motility (Onchocerca gutturosa [9]): 8.8; Motility (Onchocerca gutturosa [12]): 9.8
2 | C/C(=N\NC(=S)N1CCCCCC1)c1ccccn1 | -16% | 0 | 2.2 | 2.3 | 1.5 | 0 | 0 | 8.3 | 5.5 | 0.3 | 8 | 0 | 6.4 | 6.6 | Motility (Onchocerca gutturosa [18]): 8.3; Motility (Onchocerca gutturosa [19]): 8.3; Motility (Onchocerca gutturosa [20]): 8.8; Motility (Onchocerca gutturosa [21]): 3.5; Motility (Onchocerca gutturosa [22]): 10; Motility (Onchocerca gutturosa [23]): 9.5; Motility (Onchocerca gutturosa [24]): 9.5; Motility (Onchocerca gutturosa [25]): 0; Motility (Onchocerca gutturosa [26]): 9.3; Motility (Onchocerca gutturosa [27]): 9.8; Motility (Onchocerca gutturosa [28]): 4; Motility (Onchocerca gutturosa [29]): 9; Motility (Onchocerca gutturosa [30]): 9.5
